Laboratory results taken from BindingDB's records for doi:10.1021/jm9708588 (National University of Singapore, 1998).

target: T1, Muscarinic acetylcholine receptor M1 (Rattus norvegicus, UniProt P08482); assay: Binding affinity to Muscarinic acetylcholine receptor M1 by measuring its ability to displace [3H]pirenzepine from rat cerebral cortex
T1 sequence (P08482 whole entry): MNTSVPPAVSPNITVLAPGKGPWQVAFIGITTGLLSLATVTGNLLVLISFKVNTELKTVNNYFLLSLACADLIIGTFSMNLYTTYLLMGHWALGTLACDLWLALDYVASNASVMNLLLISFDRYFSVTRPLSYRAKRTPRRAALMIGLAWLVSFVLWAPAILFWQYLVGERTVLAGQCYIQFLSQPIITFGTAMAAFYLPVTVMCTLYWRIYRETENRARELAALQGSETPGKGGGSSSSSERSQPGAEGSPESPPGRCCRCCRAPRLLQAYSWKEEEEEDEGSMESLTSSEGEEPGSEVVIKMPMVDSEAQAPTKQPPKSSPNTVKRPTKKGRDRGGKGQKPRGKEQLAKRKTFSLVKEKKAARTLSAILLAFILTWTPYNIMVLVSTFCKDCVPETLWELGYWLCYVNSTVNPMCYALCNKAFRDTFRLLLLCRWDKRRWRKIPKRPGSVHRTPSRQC

Row | SMILES | Ki
1 | CC#CCCON=C1CC2CCC(C1)N2C | 0.794 µM
2 | CC#CCON=C1CCN(C)CC1 | 3.98 µM
3 | CCC#CCON=C1CCN(C)CC1 | 3.98 µM
4 | C#CCON=C1CC2CCC(C1)N2C | 1.25 µM
5 | C#CCCON=C1CC2CCC(C1)N2C | 1.58 µM
6 | C#CC(CC)ON=C1CCN(C)CC1 (stereo unspecified) | 6.3 µM
7 | CN1C2CCC1CC(=NO)C2 | 501 µM
8 | C#CC(CC)ON=C1CC2CCC(C1)N2C (stereo unspecified) | 0.316 µM
9 | CON=C1CC2CCC(C1)N2C | 999 µM
10 | CON=C1CCN(C)CC1 | 50.1 µM
11 | C#CCCON=C1CCN(C)CC1 | 1.58 µM
12 | C#CC(C)ON=C1CC2CCC(C1)N2C (stereo unspecified) | 9.99 µM
13 | C#CCCCON=C1CCN(C)CC1 | 7.94 µM
14 | C#CCC(C)ON=C1CC2CCC(C1)N2C (stereo unspecified) | 0.1 µM
15 | CC#CCCON=C1CCN(C)CC1 | 1.99 µM
16 | CN1CCC(=NO)CC1 | 501 µM
17 | C#CC(C)ON=C1CCN(C)CC1 (stereo unspecified) | 5.01 µM
18 | C#CCON=C1CCN(C)CC1 | 50.1 µM
19 | C#CCCCON=C1CC2CCC(C1)N2C | 0.63 µM
20 | CCC#CCON=C1CC2CCC(C1)N2C | 5.01 µM
21 | CC#CCON=C1CC2CCC(C1)N2C | 0.501 µM
22 | C#CCC(C)ON=C1CCN(C)CC1 (stereo unspecified) | 3.16 µM
23 | O=C1CCCN1CC#CCN1CCCC1 [1-[4-(2-oxo-pyrrolidin-1-yl)-but-2-ynyl]-pyrrolidinium] | 0.63 µM
24 | C[N+](C)(C)CC#CCOC(=O)Nc1cccc(Cl)c1 [McN-A-343] | 5.01 µM

target: Muscarinic acetylcholine receptor M3 (Rattus norvegicus, UniProt P08483); assay: Binding affinity to Muscarinic acetylcholine receptor M3 by measuring its ability to displace [3H]N-methylscopolamine binding in rat submandibulary gland
Method in brief: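 Rat submandibulary gland membranes prepared in Na+/Mg2+ HEPES buffer pH 7.4. Nonspecific binding defined with 1 μM (±)-QNB. Pellet obtained by centrifugation and counted by scintillation. Triplicate determinations. Ki derived from IC50 by Cheng–Prusoff.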

Chain of Muscarinic acetylcholine receptor M3 (P08483 whole entry): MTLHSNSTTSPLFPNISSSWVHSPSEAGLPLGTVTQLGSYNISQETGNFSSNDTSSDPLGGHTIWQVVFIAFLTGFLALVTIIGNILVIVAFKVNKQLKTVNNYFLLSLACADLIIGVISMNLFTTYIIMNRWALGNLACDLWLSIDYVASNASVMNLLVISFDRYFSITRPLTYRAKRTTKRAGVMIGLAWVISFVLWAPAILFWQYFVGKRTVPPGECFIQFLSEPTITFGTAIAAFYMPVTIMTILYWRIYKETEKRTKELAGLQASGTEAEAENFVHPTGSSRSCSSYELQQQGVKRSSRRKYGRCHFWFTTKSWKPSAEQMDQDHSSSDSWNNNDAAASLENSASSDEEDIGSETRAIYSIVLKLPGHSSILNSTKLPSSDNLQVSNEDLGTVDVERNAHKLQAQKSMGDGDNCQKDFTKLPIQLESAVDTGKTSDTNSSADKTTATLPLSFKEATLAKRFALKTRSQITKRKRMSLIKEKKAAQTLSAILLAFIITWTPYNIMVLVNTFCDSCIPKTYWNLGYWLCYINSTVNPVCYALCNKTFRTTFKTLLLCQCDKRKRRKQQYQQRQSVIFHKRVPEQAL

Row | SMILES | Ki
25 | C[N+](C)(C)CC#CCOC(=O)Nc1cccc(Cl)c1 [McN-A-343] | 2.51 µM

target: not listed separately; assay: The compound was evaluated for its ability to inhibit [3H]NMS binding to Muscarinic acetylcholine receptor in heart

Row | SMILES | Ki
26 | CCC#CCON=C1CC2CCC(C1)N2C | 63.1 µM
